Laboratory results as given in ChEMBL document CHEMBL1629684, “Effects of ravuconazole treatment on parasite load and immune response in dogs experimentally infected with Trypanosoma cruzi” (Antimicrob Agents Chemother, 2010).
Active and inactive are the calls of the source.

How the values were obtained:
[1] = tested on: Trypanosoma cruzi; assay: Antimicrobial activity against Trypanosoma cruzi Y infected in mongrel dog assessed as survival of dog at 12 mg/kg, po BID started 12 to 22 days postinfection measured after 1 day; assay type: functional
Outline: (§1)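 Four-month-old mongrel dogs (five per group) received 2.0 × 10^3 Y or Berenice-78 bloodstream trypomastigotes/kg. Oral dosing began 12–22 days postinfection, when parasitemia was detected by fresh blood examination: 12 mg/kg q12h for 90 days, or 7 mg/kg q12h for 60 days. Ear-vein blood was checked from day 10. Mortality was expressed as the cumulative percentage of dead animals.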

[2] = tested on: Canis familiaris; assay: Toxicity in mongrel dog infected with Trypanosoma cruzi Berenice-78 assessed as weight loss at 7 mg/kg, po BID for 90 days started 12 to 22 days postinfection measured after 6 months; assay type: organism-based, Canis lupus familiaris; parameters: dose 7 mg/kg, route oral; conditions: in vivo, 4383 h
Outline: (§2)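 Body weight gain, in kg, was recorded for infected dogs 1 day and 6 months after the end of oral b.i.d. treatment. Treated animals were compared with infected untreated and noninfected control groups.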

[3] = tested on: Canis familiaris; assay: Immunostimulatory activity in mongrel dog infected with Trypanosoma cruzi Berenice-78 assessed as production of antibody IgG at 12 mg/kg, po BID for 90 days measured after 6 months by ELISA; assay type: functional, organism-based; parameters: dose 12 mg/kg; conditions: Canis lupus familiaris
Outline: (§3)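 Serum was taken before inoculation and then monthly until 6 months posttreatment, and stored at −80°C. ELISA plates were coated with alkaline extract of Y-strain parasites grown to exponential phase in LIT medium. Bound total IgG or IgG2 was detected with peroxidase-labeled anti-dog conjugates and read at 490 nm. Cutoff was the mean absorbance of 10 uninfected dogs plus 2 SD.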

[4] = tested on: Canis familiaris; assay: Immunostimulatory activity in mongrel dog infected with Trypanosoma cruzi Berenice-78 assessed as production of antibody IgG at 7 mg/kg, po BID for 90 days measured up to 30 days by ELISA; assay type: functional, organism-based; parameters: dose 7 mg/kg; conditions: Canis lupus familiaris; outline: as §3
[5] = tested on: Canis familiaris; assay: Immunostimulatory activity in mongrel dog infected with Trypanosoma cruzi Y assessed as production of antibody IgG at 12 mg/kg, po BID for 90 days measured after 6 months by ELISA; assay type: functional, organism-based; parameters: dose 12 mg/kg; conditions: Canis lupus familiaris; outline: as §3
[6] = tested on: Canis familiaris; assay: Immunostimulatory activity in mongrel dog infected with Trypanosoma cruzi Y assessed as production of antibody IgG2 at 7 mg/kg, po BID for 90 days measured after 6 months by ELISA; assay type: functional, organism-based; parameters: dose 7 mg/kg; conditions: Canis lupus familiaris, in the assay text read “for 60 days” for “for 90 days”; outline: as §3
[7] = tested on: Trypanosoma cruzi; assay: Antimicrobial activity against Trypanosoma cruzi Berenice-78 infected in mongrel dog assessed as survival of dog at 7 mg/kg, po BID started 12 to 22 days postinfection measured after 1 day; assay type: functional; outline: as §1
[8] = tested on: Trypanosoma cruzi; assay: Antitrypanosomal activity against Trypanosoma cruzi Y infected in mongrel dog assessed as reduction in INFgamma production in right atrium at 7 mg/kg, po BID after 180 days by semiquantitative RT-PCR; conditions: Cardiac atrium
[9] = tested on: Trypanosoma cruzi; assay: Antimicrobial activity against Trypanosoma cruzi Berenice-78 infected in mongrel dog assessed as suppression of microbial proliferation at 12 mg/kg, po BID started 12 to 22 days postinfection measured after 1 day; assay type: functional, organism-based; parameters: dose 12 mg/kg
Outline: (§4)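 Mongrel dogs, 4 months old, dewormed and vaccinated, were inoculated with 2.0 × 10^3 bloodstream trypomastigotes/kg. Oral b.i.d. (q12h) dosing began 12 to 22 days postinfection, once parasitemia appeared. Dosing ran 90 days at 12 mg/kg and 60 days at 7 mg/kg, with 5 dogs per group. Parasitemia was read by fresh-blood examination of marginal ear vein blood from day 10 of infection until parasites were undetectable.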

[10] = tested on: Trypanosoma cruzi; assay: Antimicrobial activity against Trypanosoma cruzi Y infected in mongrel dog assessed as survival of dog at 7 mg/kg, po BID started 12 to 22 days postinfection measured after 1 day; assay type: functional; outline: as §1
[11] = tested on: Trypanosoma cruzi; assay: Antitrypanosomal activity against Trypanosoma cruzi Y infected in mongrel dog assessed as reduction in INFgamma production in right atrium at 7 mg/kg, po BID after 180 days by semiquantitative RT-PCR; assay type: functional, organism-based; parameters: dose 7 mg/kg; conditions: Cardiac atrium
Outline: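 Dogs were euthanized 6 months after the end of treatment. RNA was extracted from the right atrium with acid guanidinium thiocyanate-phenol-chloroform. One microgram was DNase treated and reverse transcribed with oligo(dT) for 1 h at 42°C. IFN-γ or IL-10 cDNA was amplified with 1.5 mM MgCl2: 94°C 5 min, n cycles of 94/57/72°C, final extension 72°C 6 min. Expression was scored semiquantitatively against infected untreated and noninfected dogs.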

[12] = tested on: Canis familiaris; assay: Toxicity in mongrel dog infected with Trypanosoma cruzi Y assessed as weight loss at 12 mg/kg, po BID for 90 days started 12 to 22 days postinfection measured after 6 months; assay type: organism-based, Canis lupus familiaris; parameters: dose 12 mg/kg, route oral; conditions: in vivo, 4383 h; outline: as §2
[13] = tested on: Trypanosoma cruzi; assay: Antimicrobial activity against Trypanosoma cruzi Berenice-78 infected in mongrel dog assessed as parasite level in blood of dog at 7 mg/kg, po BID started 12 to 22 days postinfection measured after 30 days by PCR analysis; assay type: functional
Outline: (§5)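 Blood PCR for T. cruzi on treated dogs (n = 5 per group) at 1 and 6 months posttreatment. Each reaction took 2 μl blood DNA template in Tris-HCl pH 9.0, 75 mM KCl, 3.5 mM MgCl2 and 0.2 mM dNTPs. Cycling was 95°C 5 min, then 2 cycles annealing at 30°C, 33 cycles at 40°C, and 72°C 5 min. Products were run on 6% polyacrylamide and silver stained. Reported as rate of positive animals.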

[14] = tested on: Canis familiaris; assay: Immunostimulatory activity in mongrel dog infected with Trypanosoma cruzi Berenice-78 assessed as production of antibody IgG at 12 mg/kg, po BID for 90 days measured up to 30 days by ELISA; assay type: functional, organism-based; parameters: dose 12 mg/kg; conditions: Canis lupus familiaris; outline: as §3
[15] = tested on: Trypanosoma cruzi; assay: Antimicrobial activity against Trypanosoma cruzi Y infected in mongrel dog assessed as suppression of microbial proliferation at 12 mg/kg, po BID started 12 to 22 days postinfection measured after 1 day; assay type: functional, organism-based; parameters: dose 12 mg/kg; outline: as §4
[16] = tested on: Canis familiaris; assay: Toxicity in mongrel dog infected with Trypanosoma cruzi Y assessed as weight loss at 7 mg/kg, po BID for 90 days started 12 to 22 days postinfection measured after 6 months; assay type: organism-based, Canis lupus familiaris; parameters: dose 7 mg/kg, route oral; conditions: in vivo, 4383 h; outline: as §2
[17] = tested on: Canis familiaris; assay: Toxicity in mongrel dog infected with Trypanosoma cruzi Berenice-78 assessed as weight loss at 12 mg/kg, po BID for 90 days started 12 to 22 days postinfection measured after 6 months; assay type: organism-based, Canis lupus familiaris; parameters: dose 12 mg/kg, route oral; conditions: in vivo, 4383 h; outline: as §2
[18] = tested on: Canis familiaris; assay: Immunostimulatory activity in mongrel dog infected with Trypanosoma cruzi Y assessed as production of antibody IgG2 at 12 mg/kg, po BID for 90 days measured after 6 months by ELISA; assay type: functional, organism-based; parameters: dose 12 mg/kg; conditions: Canis lupus familiaris; outline: as §3
[19] = tested on: Canis familiaris; assay: Toxicity in mongrel dog infected with Trypanosoma cruzi Berenice-78 assessed as weight loss at 7 mg/kg, po BID for 90 days started 12 to 22 days postinfection measured after 1 day; assay type: organism-based, Canis lupus familiaris; parameters: dose 7 mg/kg, route oral; conditions: in vivo, 24 h; outline: as §2
[20] = tested on: Canis familiaris; assay: Immunostimulatory activity in mongrel dog infected with Trypanosoma cruzi Berenice-78 assessed as production of antibody IgG2 at 12 mg/kg, po BID for 90 days measured after 6 months by ELISA; assay type: functional, organism-based; parameters: dose 12 mg/kg; conditions: Canis lupus familiaris; outline: as §3
[21] = tested on: Canis familiaris; assay: Immunostimulatory activity in mongrel dog infected with Trypanosoma cruzi Berenice-78 assessed as production of antibody IgG at 7 mg/kg, po BID for 90 days measured after 6 months by ELISA; assay type: functional, organism-based; parameters: dose 7 mg/kg; conditions: Canis lupus familiaris; outline: as §3
[22] = tested on: Canis familiaris; assay: Immunostimulatory activity in mongrel dog infected with Trypanosoma cruzi Berenice-78 assessed as production of antibody IgG2 at 12 mg/kg, po BID for 90 days measured up to 30 days by ELISA; assay type: functional, organism-based; parameters: dose 12 mg/kg; conditions: Canis lupus familiaris; outline: as §3
[23] = tested on: Canis familiaris; assay: Immunostimulatory activity in mongrel dog infected with Trypanosoma cruzi Berenice-78 assessed as production of antibody IgG2 at 7 mg/kg, po BID for 90 days measured up to 30 days by ELISA; assay type: functional, organism-based; parameters: dose 7 mg/kg; conditions: Canis lupus familiaris; outline: as §3
[24] = tested on: Canis familiaris; assay: Immunostimulatory activity in mongrel dog infected with Trypanosoma cruzi Berenice-78 assessed as production of antibody IgG2 at 7 mg/kg, po BID for 90 days measured after 6 months by ELISA; assay type: functional, organism-based; parameters: dose 7 mg/kg; conditions: Canis lupus familiaris, in the assay text read “for 60 days” for “for 90 days”; outline: as §3
[25] = tested on: Trypanosoma cruzi; assay: Antimicrobial activity against Trypanosoma cruzi Berenice-78 infected in mongrel dog assessed as survival of dog at 12 mg/kg, po BID started 12 to 22 days postinfection measured after 1 day; assay type: functional; outline: as §1
[26] = tested on: Trypanosoma cruzi; assay: Antimicrobial activity against Trypanosoma cruzi Y infected in mongrel dog assessed as suppression of microbial proliferation at 7 mg/kg, po BID started 12 to 22 days postinfection measured after 1 day; assay type: functional, organism-based; parameters: dose 7 mg/kg; outline: as §4
[27] = tested on: Trypanosoma cruzi; assay: Antimicrobial activity against Trypanosoma cruzi Berenice-78 infected in mongrel dog assessed as suppression of microbial proliferation at 7 mg/kg, po BID started 12 to 22 days postinfection measured after 1 day; assay type: functional, organism-based; parameters: dose 7 mg/kg; outline: as §4
[28] = tested on: Canis familiaris; assay: Immunostimulatory activity in mongrel dog infected with Trypanosoma cruzi Y assessed as production of antibody IgG at 7 mg/kg, po BID for 90 days measured after 6 months by ELISA; assay type: functional, organism-based; parameters: dose 7 mg/kg; conditions: Canis lupus familiaris, in the assay text read “for 60 days” for “for 90 days”; outline: as §3
[29] = tested on: Canis familiaris; assay: Toxicity in mongrel dog infected with Trypanosoma cruzi Berenice-78 assessed as weight loss at 12 mg/kg, po BID for 90 days started 12 to 22 days postinfection measured after 1 day; assay type: organism-based, Canis lupus familiaris; parameters: dose 12 mg/kg, route oral; conditions: in vivo, 24 h; outline: as §2
[30] = tested on: Trypanosoma cruzi; assay: Antimicrobial activity against Trypanosoma cruzi Y infected in mongrel dog assessed as parasite level in blood of dog at 7 mg/kg, po BID started 12 to 22 days postinfection measured after 30 days by PCR analysis; assay type: functional; outline: as §5
[31] = tested on: Trypanosoma cruzi; assay: Antitrypanosomal activity against Trypanosoma cruzi Y infected in mongrel dog assessed as reduction in IL10 production in right atrium at 7 mg/kg, po BID after 180 days by semiquantitative RT-PCR; conditions: Cardiac atrium

Compound: O=C(Cn1ccnc1[N+](=O)[O-])NCc1ccccc1 [BENZNIDAZOLE]
- Activity [1]: 100%
- Activity [2]: Non-toxic
- Activity [3]: Active
- Activity [4]: Active
- Activity [5]: Active
- Activity [6]: Active
- Activity [7]: 100%
- Activity [8]: Active
- Activity [9]: Non-toxic
- Activity [10]: 100%
- Activity [11]: Active
- Activity [12]: Non-toxic
- Activity [13]: 0%
- Activity [14]: Active
- Activity [15]: Non-toxic
- Activity [16]: Non-toxic
- Activity [17]: Non-toxic
- Activity [18]: Active
- Activity [19]: Toxic
- Activity [20]: Active
- Activity [21]: Active
- Activity [22]: Active
- Activity [23]: Active
- Activity [24]: Active
- Activity [25]: 100%
- Activity [26]: Non-toxic
- Activity [27]: Non-toxic
- Activity [28]: Active
- Activity [29]: Toxic
- Activity [30]: 0%
- Activity [31]: Active
